Measured values from ChEMBL document CHEMBL1156597, “Structure-activity relationship of kahalalide F synthetic analogues” (J Med Chem, 2008).

What was measured:
DU-145 = assay: Cytotoxicity against human DU145 cells after 48 hrs by SRB assay; format: functional, cell-based; details: Homo sapiens, DU-145, 48 h; for CC50: read-out: LC50 (the source's name)
In short: (§1)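 Cells grown in RPMI 1640 with 10% FBS and penicillin/streptomycin at 37 °C and 5% CO₂, trypsinized, then seeded at 5 × 10³/well. After 18 h drug-free attachment, samples in DMSO/EtOH/PBS (0.5:0.5:99) were added for 48 h continuous exposure. Cells were fixed with cold TCA (1 h, 4 °C) and stained with SRB (10 min). Tris-solubilized stain read at 490 nm. Triplicate wells, mean ± SD; GI₅₀ derived.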

[1] = Cytotoxicity against human IGROV cells after 48 hrs by SRB assay; format: functional; details: for CC50: read-out: LC50 (the source's name); in short: as §1
[2] = Cytotoxicity against human IGROV-ET cells after 48 hrs by SRB assay; format: functional; details: for CC50: read-out: LC50 (the source's name); in short: as §1
SK-BR-3 = assay: Cytotoxicity against human SKBR3 cells after 48 hrs by SRB assay; format: functional; details: SK-BR-3, 48 h; for CC50: read-out: LC50 (the source's name); in short: as §1
SK-MEL-28 = assay: Cytotoxicity against human SK-MEL-28 cells after 48 hrs by SRB assay; format: functional, cell-based; details: Homo sapiens, SK-MEL-28, 48 h; for CC50: read-out: LC50 (the source's name); in short: as §1
A549 = assay: Cytotoxicity against human A549 cells after 48 hrs by SRB assay; format: functional, cell-based; details: Homo sapiens, A549, 48 h; in short: as §1
K562 = assay: Cytotoxicity against human K562 cells after 48 hrs by SRB assay; format: functional; details: K562, 48 h; for CC50: read-out: LC50 (the source's name); in short: as §1
PANC-1 = assay: Cytotoxicity against human PANC1 cells after 48 hrs by SRB assay; format: functional; details: PANC-1, 48 h; for CC50: read-out: LC50 (the source's name); in short: as §1
HT-29 = assay: Cytotoxicity against human HT29 cells after 48 hrs by SRB assay; format: functional, cell-based; details: Homo sapiens, HT-29, 48 h; for CC50: read-out: LC50 (the source's name); in short: as §1
LoVo [3] = assay: Cytotoxicity against human LoVo cells after 48 hrs by SRB assay; format: functional; details: for CC50: read-out: LC50 (the source's name)
LoVo [4] = assay: Cytotoxicity against human doxorubicin resistant LoVo cells after 48 hrs by SRB assay; format: functional; details: for CC50: read-out: LC50 (the source's name); in short: as §1
HeLa = assay: Cytotoxicity against human HeLa cells after 48 hrs by SRB assay; format: functional; details: for CC50: read-out: LC50 (the source's name); in short: as §1
[5] = Cytotoxicity against human HeLa-APL cells after 48 hrs by SRB assay; format: functional; in short: as §1

Row | Compound | GI50 (DU-145) [nM] | GI50 (DU-145; read-out: GI50) [nM] | CC50 (DU-145) [nM] | GI50 [1] [nM] | GI50 ([1]; read-out: GI50) [nM] | CC50 [1] [nM] | GI50 [2] [nM] | GI50 ([2]; read-out: GI50) [nM] | CC50 [2] [nM] | GI50 (SK-BR-3; read-out: GI50) [nM] | CC50 (SK-BR-3) [nM] | GI50 (SK-MEL-28; read-out: GI50) [nM] | CC50 (SK-MEL-28) [nM] | LC50 (A549) [nM] | GI50 (A549; read-out: GI50) [nM] | CC50 (K562) [nM] | CC50 (PANC-1) [nM] | CC50 (HT-29) [nM] | GI50 (LoVo [3]) [nM] | TGI (LoVo [3]) [nM] | also measured
1 | C/C=C1\NC(=O)[C@H](c2ccccc2)NC(=O)[C@@H](C(C)C)NC(=O)[C@@H]([C@H](C)CC)NC(=O)[C@H](NC(=O)[C@H](NC(=O)[C@H](CCCN)NC(=O)[C@H]2CCCN2C(=O)[C@H](NC(=O)[C@@H](NC(=O)[C@@H](NC(=O)[C@H](NC(=O)CCCC(C)C)C(C)C)[C@@H](C)O)C(C)C)C(C)C)[C@H](C)CC)[C@H](C)OC(=O)[C@H](C(C)C)NC1=O | 872 | 872 | 872 | 720 | 503 | 498 | 797 | 806 | 536 | 438 | 360 | 1110 | 1110 | 1090 | 1090 | 1810 | 1660 | 416 | 417 | 533 | TGI (SK-BR-3): 386 nM; TGI (SK-MEL-28): 1110 nM; TGI (A549): 1090 nM; GI50 (K562): 1810 nM; TGI (K562): 1810 nM; GI50 (PANC-1): 1660 nM; TGI (PANC-1): 1660 nM; CC50 (LoVo [3]): 341 nM; GI50 (LoVo [4]): 409 nM; CC50 (LoVo [4]): 333 nM; CC50 (HeLa): 903 nM; LC50 (concentration giving 50% net cell kill) [5]: 912 nM
2 | C/C=C1\NC(=O)[C@H](Cc2ccccc2)NC(=O)[C@@H](C(C)C)NC(=O)[C@@H]([C@H](C)CC)NC(=O)[C@H](NC(=O)[C@H](NC(=O)[C@H](CCCNC(=O)CCC2CCCCC2)NC(=O)[C@H]2CCCN2C(=O)[C@H](NC(=O)[C@@H](NC(=O)[C@@H](NC(=O)[C@H](NC(=O)CCCC(C)C)C(C)C)[C@@H](C)O)C(C)C)C(C)C)[C@H](C)CC)[C@H](C)OC(=O)[C@H](C(C)C)NC1=O | 176 | 76.6 | 853 | 89.8 | 48.1 | 459 | 158 | 103 | 547 | 36.2 | 94.7 | 94.3 | 327 | 365 | 109 | 17.7 | 163 | 130 | 39.2 | 63.4 | GI50 (SK-BR-3): 39 nM; GI50 (SK-MEL-28): 150 nM; GI50 (A549): 196 nM; GI50 (HT-29): 66.6 nM; TGI (HT-29): 85 nM; CC50 (LoVo [3]): 201 nM; GI50 (LoVo [4]): 93.5 nM; TGI (LoVo [4]): 93.7 nM; CC50 (LoVo [4]): 93.8 nM; GI50 (HeLa): 83.6 nM; TGI (HeLa): 175 nM; CC50 (HeLa): 799 nM; GI50 [5]: 166 nM; LC50 (concentration giving 50% net cell kill) [5]: 893 nM; TGI [5]: 264 nM
3 | C/C=C1\NC(=O)[C@H](Cc2ccccc2)NC(=O)[C@@H](C(C)C)NC(=O)[C@@H]([C@H](C)CC)NC(=O)[C@H](NC(=O)[C@H](NC(=O)[C@H](CCCNC(=O)/C=C/CCC)NC(=O)[C@H]2CCCN2C(=O)[C@H](NC(=O)[C@@H](NC(=O)[C@@H](NC(=O)[C@H](NC(=O)CCCC(C)C)C(C)C)[C@@H](C)O)C(C)C)C(C)C)[C@H](C)CC)[C@H](C)OC(=O)[C@H](C(C)C)NC1=O | 876 | 661 | 876 | 221 | 179 | 467 | 250 | 205 | 517 | 55.7 | 102 | 814 | 1120 | 1090 | 619 | 1820 | 1670 | 268 | 75.6 | 82.4 | GI50 (SK-BR-3): 67.8 nM; TGI (SK-MEL-28): 1120 nM; TGI (A549): 1090 nM; GI50 (K562): 1240 nM; TGI (K562): 1820 nM; GI50 (PANC-1): 1670 nM; TGI (PANC-1): 1670 nM; GI50 (HT-29): 126 nM; TGI (HT-29): 103 nM; CC50 (LoVo [3]): 90.6 nM; GI50 (LoVo [4]): 140 nM; TGI (LoVo [4]): 116 nM; CC50 (LoVo [4]): 96.9 nM; GI50 (HeLa): 407 nM; TGI (HeLa): 670 nM; CC50 (HeLa): 908 nM; GI50 [5]: 503 nM; LC50 (concentration giving 50% net cell kill) [5]: 802 nM; TGI [5]: 514 nM
4 | C/C=C1\NC(=O)[C@H](Cc2ccc(-c3ccccc3)cc2)NC(=O)[C@@H](C(C)C)NC(=O)[C@@H]([C@H](C)CC)NC(=O)[C@H](NC(=O)[C@H](NC(=O)[C@H](CCCN)NC(=O)[C@H]2CCCN2C(=O)[C@H](NC(=O)[C@@H](NC(=O)[C@@H](NC(=O)[C@H](NC(=O)CCCC(C)C)C(C)C)[C@@H](C)O)C(C)C)C(C)C)[C@H](C)CC)[C@H](C)OC(=O)[C@H](C(C)C)NC1=O | 146 | 166 | 129 | 159 | 253 | 564 | 230 | 134 | 536 | 68.9 | 968 | 190 | 644 | 947 | 52.1 | 1420 | 1400 | 516 | 184 | 268 | TGI (SK-BR-3): 183 nM; GI50 (SK-MEL-28): 214 nM; TGI (A549): 56.6 nM; GI50 (PANC-1): 1240 nM; TGI (PANC-1): 1330 nM; GI50 (HT-29): 214 nM; TGI (HT-29): 187 nM; CC50 (LoVo [3]): 317 nM; GI50 (LoVo [4]): 177 nM; TGI (LoVo [4]): 239 nM; CC50 (LoVo [4]): 284 nM; GI50 (HeLa): 220 nM; TGI (HeLa): 372 nM; CC50 (HeLa): 812 nM; GI50 [5]: 482 nM; LC50 (concentration giving 50% net cell kill) [5]: 1120 nM; TGI [5]: 762 nM
5 | C/C=C1\NC(=O)[C@H](Cc2ccccc2)NC(=O)[C@@H](C(C)C)NC(=O)[C@@H]([C@H](C)CC)NC(=O)[C@H](NC(=O)[C@H](NC(=O)[C@H](CCCNC(=O)C[C@](OC)(c2ccccc2)C(F)(F)F)NC(=O)[C@H]2CCCN2C(=O)[C@H](NC(=O)[C@@H](NC(=O)[C@@H](NC(=O)[C@H](NC(=O)CCCC(C)C)C(C)C)[C@@H](C)O)C(C)C)C(C)C)[C@H](C)CC)[C@H](C)OC(=O)[C@H](C(C)C)NC1=O | 812 | 886 | 812 | 313 | 245 | 442 | 397 | 344 | 479 | 91.8 | 158 | 1040 | 1040 | 1010 | 1010 | 1690 | 1550 | 311 | 92.7 | 91.4 | GI50 (SK-BR-3): 95.8 nM; TGI (SK-MEL-28): 1040 nM; TGI (A549): 1010 nM; GI50 (K562): 1110 nM; TGI (K562): 1690 nM; GI50 (PANC-1): 1550 nM; TGI (PANC-1): 1550 nM; GI50 (HT-29): 148 nM; TGI (HT-29): 147 nM; CC50 (LoVo [3]): 90.9 nM; CC50 (LoVo [4]): 119 nM; GI50 (HeLa): 537 nM; TGI (HeLa): 842 nM; CC50 (HeLa): 842 nM; GI50 [5]: 554 nM; LC50 (concentration giving 50% net cell kill) [5]: 850 nM; TGI [5]: 615 nM
